Test results: ChEMBL document CHEMBL3352515, “Design, synthesis, antiviral and cytostatic activity of ω-(1H-1,2,3-triazol-1-yl)(polyhydroxy)alkylphosphonates as acyclic nucleotide analogues” (Bioorg Med Chem, 2014)
The source made the active and inactive calls. No cut-off for these calls is given here.

Columns and labels:
HeLa = assay: Cytostatic activity against human HeLa cells assessed as inhibition of proliferation after 72 hrs by Coulter cell counting method; format: functional, cell-based
How it was run: (§1)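 (5–7.5) × 10⁴ tumor cells per well were exposed to test compound at 37 °C in humidified CO₂. Incubation ran 48 h for L1210 and 72 h for CEM and HeLa. Cells were then counted in a Coulter counter. IC₅₀ is the concentration that inhibits cell proliferation by 50%.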

L1210 = assay: Cytostatic activity against mouse L1210 cells assessed as inhibition of proliferation after 48 hrs by Coulter cell counting method; format: functional, cell-based; settings: L1210, 48 h; how it was run: as §1
CCRF-CEM = assay: Cytostatic activity against human CEM cells assessed as inhibition of proliferation after 72 hrs by Coulter cell counting method; format: functional, cell-based; how it was run: as §1
Felid alphaherpesvirus 1 = assay: Antiviral activity against Feline herpesvirus 1 infected in HEL cells assessed as inhibition of virus-induced cytopathogenicity; format: functional, organism-based; settings: for EC50: Felid alphaherpesvirus 1, HEL
How it was run: (§2)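 Confluent host-cell monolayers in 96-well plates were inoculated with 100 CCID₅₀ of virus while exposed to a range of test compound concentrations. Cytopathic effect was scored once it was complete in untreated infected controls. EC₅₀ is the concentration that reduces virus-induced cytopathogenicity by 50%.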

[1] = test system: Vesicular stomatitis virus; assay: Antiviral activity against Vesicular stomatitis virus infected in HeLa cells assessed as inhibition of virus-induced cytopathogenicity; format: functional, organism-based
How it was run: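 HeLa cell monolayers (confluent) were infected with 100 CCID50 of VSV in the presence of serial compound concentrations. Viral cytopathicity was read when complete in untreated infected controls. EC50 is the concentration that reduced virus-induced cytopathogenicity by 50%.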

Human alphaherpesvirus 2 = assay: Antiviral activity against HSV-2 infected in HEL cells assessed as inhibition of virus-induced cytopathogenicity; format: functional, organism-based; how it was run: as §2
Human alphaherpesvirus 1 = assay: Antiviral activity against HSV-1 infected in HEL cells assessed as inhibition of virus-induced cytopathogenicity; format: functional, organism-based; how it was run: as §2
Human alphaherpesvirus 3 = assay: Antiviral activity against Thymidine kinase-positive Varicella-zoster virus Oka infected in HEL assessed as reduction in virus plaque formation; format: functional, organism-based; settings: Human alphaherpesvirus 3, strain Oka vaccine
How it was run: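 Confluent HEL fibroblast cultures were inoculated with 20 PFU of VZV together with varying compound concentrations. Plaque formation was recorded once complete in untreated infected controls. EC50 is the concentration that reduced viral plaque formation by 50%.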

Influenza A virus H3N2 = assay: Antiviral activity against Influenza A virus H3N2 infected in MDCK cells assessed as inhibition of virus-induced cytopathogenicity; format: functional, organism-based
How it was run: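 Confluent MDCK cell cultures were infected in the presence of varying compound concentrations. Cytopathicity was recorded once complete in untreated virus-infected controls, scored visually and by MTS colorimetric assay. EC50 is the concentration that reduced virus-induced cytopathogenicity by 50%.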

[2] = Cytotoxicity against MDCK cells assessed as reduction in cell viability by MTS assay; format: cell-based, Canis lupus familiaris; settings: dog
How it was run: (§3)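 Uninfected host cells were exposed to test compound, and viability was read by the colorimetric MTS assay. CC₅₀ is the concentration causing a 50% decrease in cell viability.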

[3] = test system: Respiratory syncytial virus; assay: Antiviral activity against Respiratory syncytial virus infected in HeLa cells assessed as inhibition of virus-induced cytopathogenicity; format: functional, organism-based; how it was run: as §2
[4] = Cytotoxicity against feline CRFK cells assessed as reduction in cell viability by MTS assay; format: cell-based, Felis catus; settings: cat; how it was run: as §3

Compound	IC50 (HeLa) [µM]	IC50 (L1210) [µM]	IC50 (CCRF-CEM) [µM]	other results
CC(=O)c1cn(Cc2cn(C[C@H](OCc3ccccc3)[C@@H](O)P(=O)(OCc3ccccc3)OCc3ccccc3)nn2)c2ccccc12	> 200	> 200	> 200	
CC1(C)O[C@@H]([C@@H](O)P(=O)(OCc2ccccc2)OCc2ccccc2)[C@@H](Cn2cc(Cn3ccc(=O)[nH]c3=O)nn2)O1	> 200	> 200	> 200	
O=c1ccccn1Cc1cn(C[C@H](OCc2ccccc2)[C@H](O)P(=O)(OCc2ccccc2)OCc2ccccc2)nn1	28	76	101	
Cn1c(=O)c2c(ncn2Cc2cn(C[C@H](OCc3ccccc3)[C@H](O)P(=O)(OCc3ccccc3)OCc3ccccc3)nn2)n(C)c1=O	83	56	72	
CC1(C)O[C@@H]([C@@H](O)P(=O)(OCc2ccccc2)OCc2ccccc2)[C@H](Cn2cc(Cn3ccc(=O)[nH]c3=O)nn2)O1	118	> 200	> 200	
Cc1cn(Cc2cn(C[C@H](O)[C@@H](O)P(=O)(O)O)nn2)c(=O)[nH]c1=O	> 200	> 200	> 200	
Cn1cnc2c1c(=O)n(Cc1cn(C[C@H]3OC(C)(C)O[C@H]3[C@@H](O)P(=O)(OCc3ccccc3)OCc3ccccc3)nn1)c(=O)n2C	> 200	86	115	
CC(=O)Nc1ccn(Cc2cn(C[C@H](OCc3ccccc3)[C@@H](O)P(=O)(OCc3ccccc3)OCc3ccccc3)nn2)c(=O)n1	> 200	153	169	
O=c1ccn(Cc2cn(C[C@H](OCc3ccccc3)[C@H](O)P(=O)(OCc3ccccc3)OCc3ccccc3)nn2)c(=O)[nH]1	66	86	91	inhibition (Felid alphaherpesvirus 1): inactive
NC(=O)c1ncn([C@@H]2O[C@H](CO)[C@@H](O)[C@H]2O)n1 [RIBAVIRIN]				EC50 [1]: 17 µM
O=c1ccccn1Cc1cn(C[C@H](OCc2ccccc2)[C@@H](O)P(=O)(OCc2ccccc2)OCc2ccccc2)nn1	45	63	90	
CC1(C)O[C@@H]([C@@H](O)P(=O)(OCc2ccccc2)OCc2ccccc2)[C@@H](Cn2cc(Cn3cnc4c(N)ncnc43)nn2)O1	> 200	98	140	
Cc1cn(Cc2cn(C[C@@H]3OC(C)(C)O[C@H]3[C@@H](O)P(=O)(OCc3ccccc3)OCc3ccccc3)nn2)c(=O)[nH]c1=O	107	139	> 200	
CC(=O)Nc1ccn(Cc2cn(C[C@@H]3OC(C)(C)O[C@H]3[C@@H](O)P(=O)(OCc3ccccc3)OCc3ccccc3)nn2)c(=O)n1	> 200	> 200	> 200	
Cn1c(=O)c2c(nc(Cl)n2Cc2cn(C[C@@H]3OC(C)(C)O[C@H]3[C@@H](O)P(=O)(OCc3ccccc3)OCc3ccccc3)nn2)n(C)c1=O	> 200	> 200	> 200	
CC(=O)Nc1ccn(Cc2cn(C[C@H]3OC(C)(C)O[C@H]3[C@@H](O)P(=O)(OCc3ccccc3)OCc3ccccc3)nn2)c(=O)n1	> 200	> 200	> 200	
CCOP(=O)(CCCn1cc(Cn2c(=O)n(C(=O)c3ccccc3)c(=O)c3ccccc32)nn1)OCC				EC50 (Felid alphaherpesvirus 1): 24 µM
Nc1ncnc2c1ncn2Cc1cn(C[C@H](OCc2ccccc2)[C@@H](O)P(=O)(OCc2ccccc2)OCc2ccccc2)nn1	81	66	78	
Cn1cnc2c1c(=O)n(Cc1cn(C[C@@H]3OC(C)(C)O[C@H]3[C@@H](O)P(=O)(OCc3ccccc3)OCc3ccccc3)nn1)c(=O)n2C	> 200	145	142	
O=C(c1ccccc1)n1c(=O)ccn(Cc2cn(C[C@H](OCc3ccccc3)[C@H](O)P(=O)(OCc3ccccc3)OCc3ccccc3)nn2)c1=O	57	21	21	inhibition (Human alphaherpesvirus 2): inactive; inhibition (Human alphaherpesvirus 1): inactive

Compound	IC50 (HeLa) [µM]	IC50 (L1210) [µM]	IC50 (CCRF-CEM) [µM]	other results
Cn1c(=O)c2c(nc(Cl)n2Cc2cn(C[C@H]3OC(C)(C)O[C@H]3[C@@H](O)P(=O)(OCc3ccccc3)OCc3ccccc3)nn2)n(C)c1=O	85	58	51	EC50 (Human alphaherpesvirus 3): 55.7 µM
Cc1cn(Cc2cn(C[C@H](OCc3ccccc3)[C@@H](O)P(=O)(OCc3ccccc3)OCc3ccccc3)nn2)c(=O)[nH]c1=O	> 200	> 200	> 200	EC50 (Influenza A virus H3N2): 20 µM; CC50 [2]: > 100 µM; MCC [2]: > 100 µM
Cc1cn(Cc2cn(C[C@H](OCc3ccccc3)[C@H](O)P(=O)(OCc3ccccc3)OCc3ccccc3)nn2)c(=O)[nH]c1=O	64	85	83	
Nc1ncnc2c1ncn2Cc1cn(C[C@H](OCc2ccccc2)[C@H](O)P(=O)(OCc2ccccc2)OCc2ccccc2)nn1	80	46	76	
Cn1cnc2c1c(=O)n(Cc1cn(C[C@H](OCc3ccccc3)[C@@H](O)P(=O)(OCc3ccccc3)OCc3ccccc3)nn1)c(=O)n2C	78	71	82	
O=C(c1ccccc1)n1c(=O)ccn(Cc2cn(C[C@H](O)[C@@H](O)P(=O)(O)O)nn2)c1=O	> 200	> 200	> 200	
CC(=O)Nc1ccn(Cc2cn(C[C@H](OCc3ccccc3)[C@H](O)P(=O)(OCc3ccccc3)OCc3ccccc3)nn2)c(=O)n1	160	96	82	
O=c1ccn(Cc2cn(C[C@H](OCc3ccccc3)[C@@H](O)P(=O)(OCc3ccccc3)OCc3ccccc3)nn2)c(=O)[nH]1	> 200	> 200	> 200	
O=C(c1ccccc1)n1c(=O)ccn(Cc2cn(C[C@H](OCc3ccccc3)[C@@H](O)P(=O)(OCc3ccccc3)OCc3ccccc3)nn2)c1=O	76	26	21	EC50 ([3]; human respiratory syncytial virus): 12 µM; EC50 [1]: 9 µM
O=c1cnn(Cc2cn(C[C@H](OCc3ccccc3)[C@H](O)P(=O)(OCc3ccccc3)OCc3ccccc3)nn2)c(=O)[nH]1	122	71	81	
Cc1cn(Cc2cn(C[C@H]3OC(C)(C)O[C@H]3[C@@H](O)P(=O)(OCc3ccccc3)OCc3ccccc3)nn2)c(=O)[nH]c1=O	> 200	122	> 200	
CC1(C)O[C@@H]([C@@H](O)P(=O)(OCc2ccccc2)OCc2ccccc2)[C@H](Cn2cc(Cn3cnc4c(N)ncnc43)nn2)O1		> 200	> 200	
Cn1c(=O)c2c(ncn2Cc2cn(C[C@H]3OC(C)(C)O[C@H]3[C@@H](O)P(=O)(OCc3ccccc3)OCc3ccccc3)nn2)n(C)c1=O	> 200	> 200	> 200	
Cn1cnc2c1c(=O)n(Cc1cn(C[C@H](OCc3ccccc3)[C@H](O)P(=O)(OCc3ccccc3)OCc3ccccc3)nn1)c(=O)n2C	76	58	68	
Cn1c(=O)c2c(ncn2Cc2cn(C[C@H](OCc3ccccc3)[C@@H](O)P(=O)(OCc3ccccc3)OCc3ccccc3)nn2)n(C)c1=O	79	71	71	
Cn1c(=O)c2c(nc(Cl)n2Cc2cn(C[C@H](OCc3ccccc3)[C@H](O)P(=O)(OCc3ccccc3)OCc3ccccc3)nn2)n(C)c1=O	86	22	25	
O=C(c1ccccc1)n1c(=O)c2ccccc2n(Cc2cn(C[C@H](OCc3ccccc3)[C@H](O)P(=O)(OCc3ccccc3)OCc3ccccc3)nn2)c1=O	5.1	4.7	4.7	EC50 (Human alphaherpesvirus 2; Human alphaherpesvirus 2, HEL): 4 µM; MCC [4]: ≥ 4 µM; EC50 (Human alphaherpesvirus 1; Human alphaherpesvirus 1, HEL): 2.9 µM; EC50 (Felid alphaherpesvirus 1): 4 µM
Cn1c(=O)c2c(nc(Cl)n2Cc2cn(C[C@H](OCc3ccccc3)[C@@H](O)P(=O)(OCc3ccccc3)OCc3ccccc3)nn2)n(C)c1=O	> 200	70	27	
CC(=O)c1cn(Cc2cn(C[C@H](OCc3ccccc3)[C@H](O)P(=O)(OCc3ccccc3)OCc3ccccc3)nn2)c2ccccc12	13	15	16	
O=C(c1ccccc1)n1c(=O)c2ccccc2n(Cc2cn(C[C@H](OCc3ccccc3)[C@@H](O)P(=O)(OCc3ccccc3)OCc3ccccc3)nn2)c1=O	7.1	4.1	4.7	inhibition [3]: inactive; inhibition [1]: inactive
